Source: ChEMBL document CHEMBL1122512, “Investigations on the chemistry of berbanes. 10. Synthesis of raunescinone analogues with hypotensive and antihypertensive activity” (1984)

Key:
[1] = tested on: Rattus norvegicus; test: Change in heart rate after 24 hours of dosing was measured in conscious normotensive male rats at a dose of 5 mg/kg administered intraperitoneally in 5 rats; format: functional; conditions: route intraperitoneal
How it was run: (§1)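 Heart rate was recorded electronically through the blood-pressure recorder during tail-cuff measurement in conscious normotensive male rats (250–300 g), restrained in Plexiglass tubes at 37 °C. Dosing was intraperitoneal, and change from the pre-dose rate was followed to 48 h.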

[2] = tested on: Rattus norvegicus; test: Change in blood pressure after 12 hours of dosing was measured in conscious normotensive male rats at a dose of 5 mg/kg administered intraperitoneally in 5 rats; format: functional; conditions: route intraperitoneal
How it was run: (§2)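 Conscious normotensive male rats (250–300 g) were restrained in Plexiglass tubes kept at 37 °C. Systolic pressure was read indirectly at the tail root using a tail cuff and a sphygmomanometer with a crystal-microphone pulse pick-up. Dosing was intraperitoneal, and change from the pre-dose value was followed to 48 h.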

[3] = tested on: Rattus norvegicus; test: Change in heart rate after 18 hours of dosing was measured in conscious normotensive male rats at a dose of 5 mg/kg administered intraperitoneally in 5 rats; format: functional; conditions: route intraperitoneal; how it was run: as §1
[4] = tested on: Rattus norvegicus; test: Heart rate was measured prior to dosing in conscious normotensive male rats at a dose of 5 mg/kg administered intraperitoneally in 5 rats; format: functional; conditions: route intraperitoneal; how it was run: as §1
[5] = tested on: Rattus norvegicus; test: Change in blood pressure after 24 hours of dosing was measured in conscious normotensive male rats at a dose of 5 mg/kg administered intraperitoneally in 5 rats; format: functional; conditions: route intraperitoneal; how it was run: as §2
[6] = tested on: Rattus norvegicus; test: Change in heart rate after 48 hours of dosing was measured in conscious normotensive male rats at a dose of 5 mg/kg administered intraperitoneally in 5 rats; format: functional; conditions: route intraperitoneal; how it was run: as §1
[7] = tested on: Mus musculus; test: Lack of depressant effect on the CNS as measured by the forced coordinated motor activity on mice was expressed as time elapsed from dosing required to obtain maximum hypotensive or antihypertensive effect; format: functional, Central nervous system
[8] = tested on: Rattus norvegicus; test: Change in blood pressure after 6 hours of dosing was measured in conscious normotensive male rats at a dose of 5 mg/kg administered intraperitoneally in 5 rats; format: functional; conditions: route intraperitoneal; how it was run: as §2
[9] = tested on: Rattus norvegicus; test: Systolic blood pressure was measured prior to dosing in conscious normotensive male rats at a dose of 5 mg/kg administered intraperitoneally in 5 rats; format: functional; conditions: route intraperitoneal; how it was run: as §2
[10] = tested on: Rattus norvegicus; test: Change in heart rate after 3 hours of dosing was measured in conscious normotensive male rats at a dose of 5 mg/kg administered intraperitoneally in 5 rats; format: functional; conditions: route intraperitoneal; how it was run: as §1
[11] = Ratio of performance time under the effect and corresponding control performance time; format: functional
How it was run: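 Female mice (20–25 g), in groups of 10, were trained on a 3 cm rod at 15 rpm and tested 6 h after intraperitoneal dosing. The activity ratio is the group performance time under drug divided by the control group performance time.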

[12] = tested on: Rattus norvegicus; test: Change in blood pressure after 48 hours of dosing was measured in conscious normotensive male rats at a dose of 5 mg/kg administered intraperitoneally in 5 rats; format: functional; conditions: route intraperitoneal; how it was run: as §2
[13] = tested on: Rattus norvegicus; test: Change in heart rate after 12 hours of dosing was measured in conscious normotensive male rats at a dose of 5 mg/kg administered intraperitoneally in 5 rats; format: functional; conditions: route intraperitoneal; how it was run: as §1
[14] = organism: Mus musculus; test: Compound was evaluated for its lack of depresant effect on the CNS as measured by the forced coordinated motor activity on 10 mice; format: functional
[15] = tested on: Rattus norvegicus; test: Change in heart rate after 6 hours of dosing was measured in conscious normotensive male rats at a dose of 5 mg/kg administered intraperitoneally in 5 rats; format: functional; conditions: route intraperitoneal; how it was run: as §1
[16] = tested on: Rattus norvegicus; test: Change in blood pressure after 18 hours of dosing was measured in conscious normotensive male rats at a dose of 5 mg/kg administered intraperitoneally in 5 rats; format: functional; conditions: route intraperitoneal; how it was run: as §2
[17] = tested on: Rattus norvegicus; test: Change in blood pressure after 3 hours of dosing was measured in conscious normotensive male rats at a dose of 5 mg/kg administered intraperitoneally in 5 rats; format: functional; conditions: route intraperitoneal; how it was run: as §2

For COC(=O)[C@H]1[C@H]2C[C@@H]3c4[nH]c5cc(OC)ccc5c4CCN3C[C@H]2C[C@@H](OC(=O)c2cc(OC)c(OC)c(OC)c2)[C@@H]1OC [RESERPINE], the “Change in heart rate” value [1] was -32, the “Change in BP” value [2] was -16 and the “Change in heart rate” value [3] was -40. The Heart rate [4] was 364 beats min-1, the “Change in BP” value [5] was -12 and the “Change in heart rate” value [6] was -10. The Time [7] was 6 h, the “Change in BP” value [8] was -23 and the BP [9] was 117 mmHg. For the same compound, the “Change in heart rate” value [10] was -34, the Activity ratio [11] was under 0.08 and the “Change in BP” value [12] was -7. The “Change in heart rate” value [13] was -40, the Group performance time [14] was 9 s and the “Change in heart rate” value [15] was -44. The “Change in BP” value [16] was -10 and the “Change in BP” value [17] was -18.
